Activity calls are given as the source filed them. The rule behind the calls is not given here.
Key:
DNA [1] = test: Binding affinity to calf thymus DNA assessed as thermal denaturation temperature at 20 uM after 4 hrs; format: nucleic-acid assay; details: Bos taurus
DNA [2] = test: Binding affinity to calf thymus DNA assessed as thermal denaturation temperature at 20 uM after 18 hrs; format: nucleic-acid assay; details: Bos taurus
DNA [3] = test: Binding affinity to calf thymus DNA assessed as thermal denaturation temperature at 20 uM after 72 hrs; format: nucleic-acid assay; details: Bos taurus
LOX IMVI [4] = test: Cytotoxicity against human LOXIMVI cells after 24 hrs by Alamar blue method; format: functional, cell-based
OVCAR-5 [5] = test: Cytotoxicity against human OVCAR5 cells after 96 hrs by Alamar blue method; format: functional, cell-based; details: OVCAR-5, 96 h
Outline: (§1)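 Cells were exposed to compound continuously for 96 h, and viability was read by Alamar blue. The IC50 is the mean with standard deviation of three independent experiments.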

LOX IMVI [6] = test: Cytotoxicity against human LOXIMVI cells after 96 hrs by Alamar blue method; format: functional, cell-based; outline: as §1
LOX IMVI [7] = test: Cytotoxicity against human LOXIMVI cells at 1 uM after 96 hrs by Alamar blue method; format: functional, cell-based
OVCAR-5 [8] = test: Cytotoxicity against human OVCAR5 cells at 1 uM after 96 hrs by Alamar blue method; format: functional, cell-based

Structure (SMILES) | ΔTm (DNA [1]) | ΔTm (DNA [2]) | ΔTm (DNA [3]) | IC50 (LOX IMVI [4]) | IC50 (OVCAR-5 [5]) | IC50 (LOX IMVI [6]) | Activity (LOX IMVI [7]) | Activity (OVCAR-5 [8])
COc1cc2c(cc1O)N=C[C@@H]1CCCN1C2=O | 0.5 °C | 0.7 °C | 0.8 °C | – | – | – | – | –
CCN(CC)c1ccc2cc(C(=O)NCCCOc3cc4c(cc3OC)C(=O)N3CCC[C@H]3C=N4)c(=O)oc2c1 | 3.4 °C | 3.6 °C | 3.9 °C | 1.5 µM | 3.2 µM | 1.4 µM | – | –
CCOC(=O)c1cc2ccc(N(CC)CC)cc2oc1=O | 0.2 °C | 0.2 °C | 0.2 °C | – | > 10 µM | > 10 µM | – | –
CCN(CC)c1ccc2cc(C(=O)NCCCCNC(=O)CCOc3cc4c(cc3OC)C(=O)N3CCC[C@H]3C=N4)c(=O)oc2c1 | 0.7 °C | 0.9 °C | 1 °C | – | > 10 µM | > 10 µM | – | –
COc1cc2c(cc1C)N=C[C@@H]1CCCN1C2=O | – | – | – | – | – | – | inactive | inactive
CCN(CC)c1ccc2cc(C(=O)NCCCCCCCCOc3cc4c(cc3OC)C(=O)N3CCC[C@H]3C=N4)c(=O)oc2c1 | 1.4 °C | 2 °C | 2.9 °C | – | 7.8 µM | 4.5 µM | – | –

Source: ChEMBL document CHEMBL1142375, “Fluorescent 7-diethylaminocoumarin pyrrolobenzodiazepine conjugates: synthesis, DNA interaction, cytotoxicity and differential cellular localization” (Bioorg Med Chem Lett, 2008)
